Measurements as given in ChEMBL document CHEMBL2417485, “Quinazoline-based multi-tyrosine kinase inhibitors: synthesis, modeling, antitumor and antiangiogenic properties” (Eur J Med Chem, 2013).
One block for each compound: values may come before it. The source made the active and inactive calls. The rule behind the calls is not given here.

What was measured:
NIH3T3 = test: Antiproliferative activity against mouse NIH/3T3 cells after 72 hrs by MTT assay; type: cell-based; details: NIH3T3, 72 h
A-431 = test: Antiproliferative activity against human A431 cells after 72 hrs by MTT assay; type: functional, cell-based; details: A-431, 72 h
Mus musculus [1] = test: Antitumor activity against mouse BNL 1ME A.7R.1 cells allografted in Balb/c mouse assessed as tumor growth inhibition at 50 mg/kg, ip daily measured after 7 days; type: functional, organism-based; set-up: dose 50 mg/kg
Summary of the method: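 Male Balb/c mice, 10 weeks old, received 10⁷ BNL 1ME A.7R.1 cells in PBS subcutaneously in the dorsal region. From day 7, mice were dosed daily ip with 50 mg/kg in 0.9% NaCl with 5% PEG 400 and 0.5% Tween 80, or vehicle. Tumors were measured daily for 7 days by caliper (V = AB²/2). Mean ± SEM, five animals per group.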

HUVEC [2] = test: Antiangiogenic activity in HUVEC assessed as reduction in cell migration at 1 uM after 4 hrs by matrigel assay; type: functional, cell-based; details: Homo sapiens, in the assay text read “by modified Boyden chamber assay” for “by matrigel assay”
Summary of the method: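 Modified Boyden chamber. HUVECs (3×10^4 cell/cm²) were placed on 5.0 µm pore inserts in basal medium with 1% FCS, ±1 µM compound; the lower chamber held growth-factor medium. After 4 h, cells were fixed, the upper side was swabbed, and membranes were DAPI-stained. Nuclei were counted in five fields per insert. Five repeats; results are the percent change from growth-factor-only controls.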

[3] = target: Vascular endothelial growth factor receptor 2 (Homo sapiens) (UniProt P35968); test: Inhibition of VEGFR2 (unknown origin) at 1 uM
Vascular endothelial growth factor receptor 2 (Homo sapiens), sequence (P35968 whole entry): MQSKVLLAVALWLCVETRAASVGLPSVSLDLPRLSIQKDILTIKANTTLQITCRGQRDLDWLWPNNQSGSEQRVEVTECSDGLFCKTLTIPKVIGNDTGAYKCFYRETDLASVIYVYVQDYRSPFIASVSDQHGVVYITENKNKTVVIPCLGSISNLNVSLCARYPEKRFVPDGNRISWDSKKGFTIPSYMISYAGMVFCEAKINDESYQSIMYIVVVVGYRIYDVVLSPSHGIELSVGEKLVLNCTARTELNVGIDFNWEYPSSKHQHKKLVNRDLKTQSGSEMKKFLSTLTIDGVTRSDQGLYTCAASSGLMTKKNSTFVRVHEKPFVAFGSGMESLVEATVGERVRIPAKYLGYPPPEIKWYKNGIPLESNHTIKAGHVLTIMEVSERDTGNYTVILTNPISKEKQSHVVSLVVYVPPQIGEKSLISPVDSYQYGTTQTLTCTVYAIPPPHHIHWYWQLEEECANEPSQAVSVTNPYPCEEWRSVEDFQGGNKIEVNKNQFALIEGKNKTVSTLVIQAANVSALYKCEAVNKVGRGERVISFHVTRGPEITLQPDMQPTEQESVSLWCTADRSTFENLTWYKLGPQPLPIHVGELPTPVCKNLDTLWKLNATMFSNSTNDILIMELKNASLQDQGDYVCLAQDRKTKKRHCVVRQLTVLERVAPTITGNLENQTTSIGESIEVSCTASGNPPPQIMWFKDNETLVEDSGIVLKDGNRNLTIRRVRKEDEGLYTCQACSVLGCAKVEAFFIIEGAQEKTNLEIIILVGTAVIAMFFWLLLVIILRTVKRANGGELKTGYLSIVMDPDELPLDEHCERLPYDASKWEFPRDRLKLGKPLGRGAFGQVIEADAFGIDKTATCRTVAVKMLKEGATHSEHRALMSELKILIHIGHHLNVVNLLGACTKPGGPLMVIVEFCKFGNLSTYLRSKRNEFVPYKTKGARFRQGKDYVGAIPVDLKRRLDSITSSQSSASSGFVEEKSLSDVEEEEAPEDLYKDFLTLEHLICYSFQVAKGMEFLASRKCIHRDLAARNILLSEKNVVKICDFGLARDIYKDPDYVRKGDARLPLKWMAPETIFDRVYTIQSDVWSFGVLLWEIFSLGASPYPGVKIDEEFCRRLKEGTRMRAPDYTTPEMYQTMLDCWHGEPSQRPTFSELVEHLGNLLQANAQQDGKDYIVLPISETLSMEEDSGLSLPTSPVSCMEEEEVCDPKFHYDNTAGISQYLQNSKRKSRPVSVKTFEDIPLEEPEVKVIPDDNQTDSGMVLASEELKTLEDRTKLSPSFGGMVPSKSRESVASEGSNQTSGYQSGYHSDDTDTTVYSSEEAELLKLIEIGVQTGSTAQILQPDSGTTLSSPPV
Summary of the method: (§1)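 Recombinant FGFR-1 or VEGFR-2 (final 200 ng/mL) in MOPS pH 7.2 buffer with MgCl2, EGTA, EDTA, DTT and BSA. Compound range was 1–0.01 µM. Reactions used myelin basic protein (0.2 mg/ml), 0.05 mM ATP and 0.25 μCi [γ-32P]ATP, 30 °C for 20 min.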

[4] = target: Tyrosine-protein kinase ABL1 (Homo sapiens, UniProt P00519); test: Inhibition of Abl (unknown origin)
Tyrosine-protein kinase ABL1, sequence (P00519 whole entry): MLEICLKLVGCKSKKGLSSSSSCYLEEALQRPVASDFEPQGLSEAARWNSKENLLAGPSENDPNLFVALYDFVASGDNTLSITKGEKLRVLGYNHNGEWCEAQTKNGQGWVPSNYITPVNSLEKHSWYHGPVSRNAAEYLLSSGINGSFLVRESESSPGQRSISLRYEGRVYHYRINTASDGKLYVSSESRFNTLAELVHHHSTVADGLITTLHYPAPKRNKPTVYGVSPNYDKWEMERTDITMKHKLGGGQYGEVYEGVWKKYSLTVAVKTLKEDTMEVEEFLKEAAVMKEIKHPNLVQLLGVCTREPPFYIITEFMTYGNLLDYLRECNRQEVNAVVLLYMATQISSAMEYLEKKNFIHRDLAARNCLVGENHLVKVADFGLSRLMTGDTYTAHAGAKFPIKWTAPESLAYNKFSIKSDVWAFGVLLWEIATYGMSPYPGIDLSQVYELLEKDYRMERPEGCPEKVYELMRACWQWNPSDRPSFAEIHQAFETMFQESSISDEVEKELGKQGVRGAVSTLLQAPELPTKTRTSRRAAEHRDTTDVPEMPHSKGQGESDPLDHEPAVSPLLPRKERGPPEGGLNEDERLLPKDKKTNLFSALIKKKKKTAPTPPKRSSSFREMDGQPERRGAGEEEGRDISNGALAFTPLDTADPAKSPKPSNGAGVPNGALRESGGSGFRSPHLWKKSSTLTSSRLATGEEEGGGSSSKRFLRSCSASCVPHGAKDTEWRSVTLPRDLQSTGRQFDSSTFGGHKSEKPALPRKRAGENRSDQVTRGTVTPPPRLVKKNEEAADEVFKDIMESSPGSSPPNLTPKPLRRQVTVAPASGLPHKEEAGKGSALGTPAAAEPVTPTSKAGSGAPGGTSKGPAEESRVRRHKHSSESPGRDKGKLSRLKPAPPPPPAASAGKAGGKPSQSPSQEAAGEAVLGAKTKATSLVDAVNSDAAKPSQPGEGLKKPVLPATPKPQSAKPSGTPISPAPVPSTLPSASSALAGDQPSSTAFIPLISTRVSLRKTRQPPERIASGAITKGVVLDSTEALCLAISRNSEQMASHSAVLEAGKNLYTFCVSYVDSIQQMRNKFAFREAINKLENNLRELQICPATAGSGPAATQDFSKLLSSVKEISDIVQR

[5] = target: Proto-oncogene tyrosine-protein kinase Src (Homo sapiens, UniProt P12931); test: Inhibition of Src (unknown origin)
Proto-oncogene tyrosine-protein kinase Src, sequence (P12931 2-536 limits assumed): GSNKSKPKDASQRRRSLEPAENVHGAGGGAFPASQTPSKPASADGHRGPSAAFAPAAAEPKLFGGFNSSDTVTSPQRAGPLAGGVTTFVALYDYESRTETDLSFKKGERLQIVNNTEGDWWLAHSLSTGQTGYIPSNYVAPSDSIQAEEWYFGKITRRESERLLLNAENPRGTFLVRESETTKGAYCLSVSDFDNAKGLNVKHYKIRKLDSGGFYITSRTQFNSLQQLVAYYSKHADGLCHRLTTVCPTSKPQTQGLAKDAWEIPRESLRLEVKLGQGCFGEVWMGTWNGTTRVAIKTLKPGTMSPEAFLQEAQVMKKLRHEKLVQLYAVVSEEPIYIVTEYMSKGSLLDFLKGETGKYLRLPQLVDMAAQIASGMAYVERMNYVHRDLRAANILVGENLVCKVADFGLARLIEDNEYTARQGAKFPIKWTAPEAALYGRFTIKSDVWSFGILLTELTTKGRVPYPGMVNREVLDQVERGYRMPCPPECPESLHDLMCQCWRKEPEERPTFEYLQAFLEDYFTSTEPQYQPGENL

[6] = target: T1, Platelet-derived growth factor receptor beta (Homo sapiens, UniProt P09619); test: Inhibition of PDGFRbeta (unknown origin)
T1 sequence (P09619 whole entry): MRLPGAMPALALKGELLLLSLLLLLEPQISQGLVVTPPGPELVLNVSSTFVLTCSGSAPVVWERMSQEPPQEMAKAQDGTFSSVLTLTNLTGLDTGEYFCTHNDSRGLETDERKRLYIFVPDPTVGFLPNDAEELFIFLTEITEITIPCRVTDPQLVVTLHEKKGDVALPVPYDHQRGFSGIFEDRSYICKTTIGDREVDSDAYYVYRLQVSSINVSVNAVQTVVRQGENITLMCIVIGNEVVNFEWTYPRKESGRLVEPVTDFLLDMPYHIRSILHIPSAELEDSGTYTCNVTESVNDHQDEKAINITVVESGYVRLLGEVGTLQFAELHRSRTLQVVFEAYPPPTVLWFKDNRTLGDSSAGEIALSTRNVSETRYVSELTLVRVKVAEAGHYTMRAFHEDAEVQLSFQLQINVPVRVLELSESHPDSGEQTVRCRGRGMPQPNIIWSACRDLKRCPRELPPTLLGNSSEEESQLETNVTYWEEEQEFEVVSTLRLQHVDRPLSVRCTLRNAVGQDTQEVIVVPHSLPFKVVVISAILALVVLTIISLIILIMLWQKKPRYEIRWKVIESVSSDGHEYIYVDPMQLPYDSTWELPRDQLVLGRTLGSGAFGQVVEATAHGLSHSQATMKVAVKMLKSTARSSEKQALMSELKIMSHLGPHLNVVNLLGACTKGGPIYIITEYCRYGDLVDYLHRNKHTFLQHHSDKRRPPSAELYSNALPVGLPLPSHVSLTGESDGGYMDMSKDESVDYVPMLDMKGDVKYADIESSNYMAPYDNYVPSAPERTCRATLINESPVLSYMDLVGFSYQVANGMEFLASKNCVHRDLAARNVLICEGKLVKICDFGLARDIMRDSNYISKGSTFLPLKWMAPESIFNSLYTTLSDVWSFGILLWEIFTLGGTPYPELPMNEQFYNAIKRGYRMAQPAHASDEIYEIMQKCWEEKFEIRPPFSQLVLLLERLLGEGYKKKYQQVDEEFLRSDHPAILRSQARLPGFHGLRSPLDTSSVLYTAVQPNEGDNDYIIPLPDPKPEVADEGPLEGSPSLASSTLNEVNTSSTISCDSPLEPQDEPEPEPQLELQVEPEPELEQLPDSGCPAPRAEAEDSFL

[7] = target: Fibroblast growth factor receptor 1 (Homo sapiens, UniProt P11362); test: Inhibition of FGFR1 (unknown origin); summary of the method: as §1
Fibroblast growth factor receptor 1, sequence (P11362 whole entry): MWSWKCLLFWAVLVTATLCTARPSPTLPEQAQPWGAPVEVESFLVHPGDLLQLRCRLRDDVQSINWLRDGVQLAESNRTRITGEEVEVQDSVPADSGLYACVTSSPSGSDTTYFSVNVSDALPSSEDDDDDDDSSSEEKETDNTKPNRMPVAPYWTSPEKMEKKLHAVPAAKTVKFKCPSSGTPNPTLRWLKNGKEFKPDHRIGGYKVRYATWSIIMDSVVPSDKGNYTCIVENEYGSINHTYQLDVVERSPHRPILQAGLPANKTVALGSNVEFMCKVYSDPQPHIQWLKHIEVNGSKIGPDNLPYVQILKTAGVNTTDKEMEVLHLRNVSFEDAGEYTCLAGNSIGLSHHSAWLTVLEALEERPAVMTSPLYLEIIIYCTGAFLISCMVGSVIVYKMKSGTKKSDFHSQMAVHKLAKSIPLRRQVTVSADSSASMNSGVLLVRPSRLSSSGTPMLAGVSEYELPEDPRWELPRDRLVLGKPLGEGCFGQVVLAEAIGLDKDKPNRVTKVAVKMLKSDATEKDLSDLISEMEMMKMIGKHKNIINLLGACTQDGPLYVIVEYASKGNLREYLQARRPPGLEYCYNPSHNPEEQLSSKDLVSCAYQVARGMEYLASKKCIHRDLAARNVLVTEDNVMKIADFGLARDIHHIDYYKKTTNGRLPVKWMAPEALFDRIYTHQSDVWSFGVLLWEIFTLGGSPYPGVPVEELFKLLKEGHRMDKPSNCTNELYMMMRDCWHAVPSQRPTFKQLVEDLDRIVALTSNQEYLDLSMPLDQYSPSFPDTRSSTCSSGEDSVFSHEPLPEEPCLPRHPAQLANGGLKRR

[8] = Antiproliferative activity against mouse BNL 1ME A.7R.1 cells after 72 hrs by MTT assay; type: functional, cell-based
HT-29 = test: Antiproliferative activity against human HT-29 cells after 72 hrs by MTT assay; type: functional, cell-based; details: HT-29, 72 h
HeLa = test: Antiproliferative activity against human HeLa cells after 72 hrs by MTT assay; type: functional, cell-based
HUVEC [9] = test: Antiproliferative activity against HUVEC after 72 hrs by MTT assay; type: cell-based; details: Homo sapiens
[10] = Antiproliferative activity against human MCF7/beta cells after 72 hrs by MTT assay; type: functional, cell-based; details: MCF7, 72 h
Mus musculus [11] = test: Inhibition of FGF2-induced neovascularization in C57/BL6 mouse assessed as reduction in hemoglobin concentration in matrigel plug at 1 uM, sc measured after 7 days; type: functional, organism-based
Summary of the method: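 Three-month-old C57/BL6 mice under isoflurane received 0.5 mL Matrigel GFR subcutaneously into the flank. The gel contained heparin (12 U.I.), ±FGF-2 200 ng/plug and 1 µM compound. After 7 days, plugs were removed and steeped overnight at 4 °C in 0.1% Brij-35/PBS. Hemoglobin was measured with Drabkin's reagent at 540 nm.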

HUVEC [12] = test: Antiproliferative activity against HUVEC assessed as reduction in cell viability at 10 uM after 24 hrs by MTT assay; type: cell-based; details: human
Summary of the method: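 Primary HUVECs (passage ≤5) were seeded at 1×10^4 cell/cm² and grown for 24 h. They were exposed to compound at 10 μM for 24 h (20 h, then MTT 0.50 mg/ml for 4 h). Absorbance was read at 570 nm. Results are the percent change from untreated cultures; mean ± SD of ≥3 experiments.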

HUVEC [13] = test: Induction of apoptosis in HUVEC assessed as mono-/oligo-nucleosome formation at 10 uM after 24 hrs by ELISA; type: functional, cell-based; details: Homo sapiens
HUVEC [14] = test: Antiangiogenic activity in HUVEC assessed as effect on number of cell meshwork at 0.1 uM after 18 hrs; details: Homo sapiens
HUVEC [15] = test: Antiangiogenic activity in HUVEC assessed as decrease in dimensional parameters at 0.1 uM after 18 hrs; details: Homo sapiens
HUVEC [16] = test: Antiangiogenic activity in HUVEC assessed as disruption of tube-like structures at 0.1 uM after 18 hrs by phase contrast microscopy; details: Homo sapiens
[17] = Toxicity in mouse BNL 1ME A.7R.1 cells allografted Balb/c mouse model assessed as body weight loss at 50 mg/kg, ip daily measured after 3 days; type: organism-based; set-up: dose 50 mg/kg, route intraperitoneal; details: in vivo, 72 h
[18] = target: T1, Platelet-derived growth factor receptor beta; test: Inhibition of PDGFRbeta (unknown origin) at 1 uM
[19] = target: Epidermal growth factor receptor (Homo sapiens, UniProt P00533); test: Inhibition of EGFR (unknown origin)

Structure (SMILES): FC(F)(F)c1cccc(Nc2ncnc3c2ccc2ccccc23)c1
IC50 (NIH3T3): > 10 µM
IC50 (A-431): > 10 µM

Structure (SMILES): Cc1cccc(Nc2ncnc3cc4c(cc23)n(C)c(=O)n4C)c1
IC50 (NIH3T3): > 10 µM
IC50 (A-431): > 10 µM

Structure (SMILES): C=CCOc1cc2ncnc(Nc3cccc(Br)c3)c2cc1OC
IC50 (NIH3T3): > 10 µM
IC50 (A-431): 4.49 µM

Structure (SMILES): Brc1cccc(Nc2ncnc3c2ccc2ccccc23)c1
IC50 (NIH3T3): > 10 µM
IC50 (A-431): > 10 µM

Structure (SMILES): C=CCOc1cc2ncnc(Nc3cccc(C)c3)c2cc1OC
IC50 (NIH3T3): 6.6 µM
IC50 (A-431): 8.45 µM

Structure (SMILES): Cn1c(=O)n(C)c2cc3c(Nc4cccc(C(F)(F)F)c4)ncnc3cc21
IC50 (NIH3T3): > 10 µM
IC50 (A-431): > 10 µM

Structure (SMILES): C=CCOc1cc2ncnc(Nc3cccc(C(F)(F)F)c3)c2cc1OC
IC50 (NIH3T3): > 10 µM
IC50 (A-431): 5.95 µM

Structure (SMILES): Cc1cccc(Nc2ncnc3c2ccc2ccccc23)c1
IC50 (NIH3T3): > 10 µM
IC50 (A-431): > 10 µM

Further lines, with some results ahead:

IC50 (A-431): > 10 µM
Structure (SMILES): Cn1c(=O)n(C)c2cc3c(Nc4cccc(Br)c4)ncnc3cc21
IC50 (NIH3T3): > 10 µM

IC50 (A-431): > 10 µM
Structure (SMILES): CS(=O)(=O)Nc1cccc(Nc2ncnc3cc4c(cc23)OCO4)c1
IC50 (NIH3T3): > 10 µM

IC50 (A-431): > 10 µM
Structure (SMILES): Cc1cccc(Nc2ncnc3cc4c(cc23)OCCO4)n1
IC50 (NIH3T3): > 10 µM

inhibition [3]: 50%
IC50 [4]: 0.024 µM
IC50 [5]: 0.642 µM
IC50 [6]: 0.1 µM
IC50 [7]: 0.178 µM
IC50 (HT-29): 0.68 µM
IC50 (HeLa): 0.62 µM
Structure (SMILES): Cl.c1ccc(-c2cccc(Nc3ncnc4cc5c(cc34)OCCO5)c2)cc1
TGI (Mus musculus [1]): inactive
inhibition (HUVEC [2]): Active
IC50 [8]: 2.7 µM
IC50 (NIH3T3): 0.6 µM
IC50 (HUVEC [9]): 0.08 µM
IC50 [10]: 0.74 µM
inhibition (Mus musculus [11]): Active
Activity (HUVEC [12]): Toxic
Activity (HUVEC [13]): Active
Activity (HUVEC [14]): Active
Activity (HUVEC [15]): Active
Activity (HUVEC [16]): Active

IC50 (A-431): > 10 µM
Structure (SMILES): Cc1ccnc(Nc2ncnc3cc4c(cc23)OCO4)c1
IC50 (NIH3T3): > 10 µM

IC50 [4]: 0.051 µM
IC50 [5]: 0.032 µM
IC50 [6]: 0.243 µM
IC50 [7]: 0.063 µM
IC50 (HT-29): 0.95 µM
Structure (SMILES): Cl.c1ccc(-c2cccc(Nc3ncnc4cc5c(cc34)OCO5)c2)cc1
TGI (Mus musculus [1]): Active
inhibition (HUVEC [2]): Active
IC50 [8]: 2.8 µM
IC50 (NIH3T3): 0.6 µM
IC50 (HUVEC [9]): 0.75 µM
inhibition (Mus musculus [11]): Active
Activity (HUVEC [12]): Non-toxic
Activity (HUVEC [13]): inactive
Activity (HUVEC [14]): Active
Activity (HUVEC [16]): inactive

IC50 (A-431): > 10 µM
Structure (SMILES): CS(=O)(=O)Nc1cccc(Nc2ncnc3cc4c(cc23)OCCO4)c1
IC50 (NIH3T3): > 10 µM

IC50 (A-431): > 10 µM
Structure (SMILES): Cc1cccc(Nc2ncnc3cc4c(cc23)OCO4)n1
IC50 (NIH3T3): > 10 µM

IC50 (HT-29): > 10 µM
IC50 (HeLa): > 10 µM
Structure (SMILES): COc1cc2ncnc(Nc3cccc(Br)c3)c2cc1OC
inhibition (HUVEC [2]): Active
IC50 [8]: 9.5 µM
IC50 (NIH3T3): > 10 µM
IC50 (HUVEC [9]): 4.06 µM
IC50 [10]: 8.21 µM
inhibition (Mus musculus [11]): inactive
Activity (HUVEC [14]): Active
Activity (HUVEC [16]): inactive

inhibition [18]: 40%
inhibition [3]: 30%
IC50 [4]: 0.056 µM
IC50 [5]: 0.645 µM
IC50 [7]: 0.063 µM
IC50 [19]: 0.027 µM
IC50 (A-431): 0.66 µM
IC50 (HT-29): 0.71 µM
IC50 (HeLa): 5.49 µM
Structure (SMILES): Cl.c1ccc(-c2cccc(Nc3ncnc4cc5c(cc34)OCCCO5)c2)cc1
Activity [17]: Toxic
inhibition (HUVEC [2]): Active
IC50 [8]: 3 µM
IC50 (NIH3T3): 0.92 µM
IC50 (HUVEC [9]): 0.91 µM
IC50 [10]: 0.7 µM
inhibition (Mus musculus [11]): Active
Activity (HUVEC [12]): Toxic
Activity (HUVEC [13]): Active
Activity (HUVEC [14]): Active
Activity (HUVEC [16]): inactive

IC50 (A-431): 5.17 µM
Structure (SMILES): Cc1ccnc(Nc2ncnc3cc4c(cc23)OCCO4)c1
IC50 (NIH3T3): 6.6 µM
